Series [1] is described as follows: Inhibition of PKA (unknown origin) incubated for 30 mins using REBtide substrate by ADP-Glo assay. Further details: species or system Homo sapiens. A digest of the protocol: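 ADP-Glo reagent was added for 40 min, then detection reagent for 30 min, and luminescence was read. Three experiments in duplicate; curves fitted as for GRK.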
On the technique in general: ADP-Glo turns the ADP formed in a reaction into a luminescent signal.

The target of series [2] is T1, G protein-coupled receptor kinase 3 (Homo sapiens) (UniProt P35626).
T1 sequence (whole entry): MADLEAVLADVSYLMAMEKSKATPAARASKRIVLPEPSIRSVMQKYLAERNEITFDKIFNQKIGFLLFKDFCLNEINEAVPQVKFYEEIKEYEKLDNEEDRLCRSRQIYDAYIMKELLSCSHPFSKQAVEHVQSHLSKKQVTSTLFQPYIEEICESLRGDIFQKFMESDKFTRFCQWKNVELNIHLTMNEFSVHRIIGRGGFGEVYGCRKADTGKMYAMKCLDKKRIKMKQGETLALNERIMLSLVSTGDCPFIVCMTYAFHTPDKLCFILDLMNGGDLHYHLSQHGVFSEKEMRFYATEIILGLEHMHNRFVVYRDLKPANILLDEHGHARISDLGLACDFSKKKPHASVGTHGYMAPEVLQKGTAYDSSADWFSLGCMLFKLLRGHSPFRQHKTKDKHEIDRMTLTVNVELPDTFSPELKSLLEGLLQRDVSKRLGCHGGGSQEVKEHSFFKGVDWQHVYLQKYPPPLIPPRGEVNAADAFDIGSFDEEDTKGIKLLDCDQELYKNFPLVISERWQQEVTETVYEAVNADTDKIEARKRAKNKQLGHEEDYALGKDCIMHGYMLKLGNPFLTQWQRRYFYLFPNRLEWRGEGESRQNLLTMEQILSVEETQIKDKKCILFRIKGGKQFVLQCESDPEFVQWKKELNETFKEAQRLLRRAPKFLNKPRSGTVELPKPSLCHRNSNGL
As to the kind of experiment: Inhibition of GRK3 (unknown origin) at 1 uM relative to control. To be noted: time 3-5 min.

Series [3] addresses T2, G protein-coupled receptor kinase 5 (Homo sapiens, UniProt P34947). As to the kind of experiment: Covalent inhibition of GRK5 (unknown origin) using porcine brain tubulin as substrate by [gamma32P]ATP based radiometric assay.
Target sequence in this assay (P34947 whole entry): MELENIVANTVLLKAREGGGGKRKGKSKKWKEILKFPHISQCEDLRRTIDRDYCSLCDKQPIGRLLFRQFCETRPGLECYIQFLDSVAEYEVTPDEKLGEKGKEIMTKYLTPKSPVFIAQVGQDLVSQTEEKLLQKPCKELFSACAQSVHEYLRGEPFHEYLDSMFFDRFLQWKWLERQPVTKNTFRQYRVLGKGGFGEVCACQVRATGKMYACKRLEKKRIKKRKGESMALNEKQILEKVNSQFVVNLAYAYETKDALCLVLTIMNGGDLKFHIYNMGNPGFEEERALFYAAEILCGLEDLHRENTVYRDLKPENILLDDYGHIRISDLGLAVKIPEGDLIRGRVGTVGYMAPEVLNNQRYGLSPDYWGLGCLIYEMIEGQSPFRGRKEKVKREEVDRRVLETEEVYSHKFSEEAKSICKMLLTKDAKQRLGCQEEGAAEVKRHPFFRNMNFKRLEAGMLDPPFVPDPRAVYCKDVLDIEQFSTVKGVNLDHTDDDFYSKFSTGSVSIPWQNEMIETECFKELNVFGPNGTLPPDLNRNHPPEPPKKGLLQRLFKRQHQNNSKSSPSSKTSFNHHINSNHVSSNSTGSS
Series [4] deals with T2, G protein-coupled receptor kinase 5.
Target sequence in this assay (P34947 whole entry, looked up): as the sequence (P34947 whole entry) above
The target of series [5] is G protein-coupled receptor kinase 6 (Homo sapiens) (UniProt P43250). As to the kind of experiment: Inhibition of GRK6 (unknown origin) at 1 uM relative to control.
In series [6] the target is T3, Beta-adrenergic receptor kinase 1 (Bos taurus, UniProt P21146).
T3 sequence (P21146 whole entry): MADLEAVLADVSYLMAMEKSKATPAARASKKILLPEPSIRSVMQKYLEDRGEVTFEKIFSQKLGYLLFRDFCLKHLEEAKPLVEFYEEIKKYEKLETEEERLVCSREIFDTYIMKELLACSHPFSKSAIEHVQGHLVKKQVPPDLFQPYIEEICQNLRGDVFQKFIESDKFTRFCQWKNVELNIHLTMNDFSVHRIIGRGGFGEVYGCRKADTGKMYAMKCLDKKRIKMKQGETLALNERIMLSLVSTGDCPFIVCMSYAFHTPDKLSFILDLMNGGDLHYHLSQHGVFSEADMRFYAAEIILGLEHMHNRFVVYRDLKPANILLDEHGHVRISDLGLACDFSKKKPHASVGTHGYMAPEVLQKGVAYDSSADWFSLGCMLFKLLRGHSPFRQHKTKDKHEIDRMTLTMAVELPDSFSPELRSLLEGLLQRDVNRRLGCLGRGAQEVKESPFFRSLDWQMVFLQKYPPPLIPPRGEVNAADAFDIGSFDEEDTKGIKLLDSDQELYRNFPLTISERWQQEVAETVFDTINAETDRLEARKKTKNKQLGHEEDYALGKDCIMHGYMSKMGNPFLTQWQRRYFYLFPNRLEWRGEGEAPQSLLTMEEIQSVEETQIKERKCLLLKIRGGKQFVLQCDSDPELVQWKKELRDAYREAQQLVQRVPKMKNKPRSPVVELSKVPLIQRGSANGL
As to the kind of experiment: Inhibition of bovine GRK2 using porcine brain tubulin as substrate incubated for 3 to 5 mins by [gamma32P]ATP based radiometric assay.

A short description of series [7]: Thermodynamic solubility of compound in phosphate buffer at 6 pH by shake flask method. The series is classed as physicochemical. The conditions noted are these: pH 6, read-out: Therm_solubility.
In series [8] the target is T2, G protein-coupled receptor kinase 5. As to the kind of experiment: Inhibition of human GRK5 using porcine brain tubulin as substrate incubated for 3 to 5 mins by [gamma32P]ATP based radiometric assay.
Target sequence in this assay (P34947 whole entry): as the sequence (P34947 whole entry) above
A short description of series [9]: Metabolic stability in human liver microsomes assessed as half life at 100 uM in presence of NADPH by LC-MS/MS analysis. The series is classed as ADME, Microsome. A digest of the protocol:
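Stock in DMSO (1 mM) was diluted to a 100 μM working solution in 0.1 M phosphate buffer with 3.3 mM MgCl2. Microsomes (20 mg/mL) were primed with NADPH at 37 °C for 3 min, then dosed with compound. Samples were taken at 0, 5, 10, 15, 30, 45 and 60 min and stopped with cold acetonitrile containing internal standard. Protein was spun out before analysis.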

Chain of G protein-coupled receptor kinase 6 (Homo sapiens) (P43250 whole entry, looked up): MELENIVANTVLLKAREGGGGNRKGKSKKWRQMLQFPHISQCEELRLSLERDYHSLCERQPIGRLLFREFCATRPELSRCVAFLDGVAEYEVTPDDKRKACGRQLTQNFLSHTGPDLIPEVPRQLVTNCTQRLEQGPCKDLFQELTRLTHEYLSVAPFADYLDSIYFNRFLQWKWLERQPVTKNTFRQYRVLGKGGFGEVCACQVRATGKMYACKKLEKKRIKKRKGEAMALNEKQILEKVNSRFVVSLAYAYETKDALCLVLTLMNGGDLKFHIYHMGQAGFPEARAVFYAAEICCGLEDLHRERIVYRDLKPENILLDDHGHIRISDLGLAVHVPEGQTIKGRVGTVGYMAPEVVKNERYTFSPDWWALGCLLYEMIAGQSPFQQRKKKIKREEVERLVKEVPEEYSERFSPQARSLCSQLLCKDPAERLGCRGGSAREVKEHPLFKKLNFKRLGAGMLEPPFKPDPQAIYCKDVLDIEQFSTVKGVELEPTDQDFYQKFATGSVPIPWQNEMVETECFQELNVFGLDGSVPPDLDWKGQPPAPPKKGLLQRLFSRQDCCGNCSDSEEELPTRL

A word on the IC50: it is the concentration at which inhibition is half-maximal. A lower IC50 goes with greater potency. For the compound `Cc1[nH]c(/C=C2\C(=O)Nc3ccc(C(=O)N[C@H](C)c4ccccc4)cc32)c(C)c1NC(=O)/C(C#N)=C/C(C)(C)C`, the IC50 in series [1] is greater than 250 µM.

`CC1=C(C(=O)Nc2ccc3[nH]ncc3c2)C(c2ccc(F)c(C(=O)NCc3ccccn3)c2)NC(=O)N1` (centres undefined): the IC50 in series [1] was greater than 250 µM.

The compound `Fc1ccc([C@@H]2CCNC[C@H]2COc2ccc3c(c2)OCO3)cc1` [PAROXETINE] gave an IC50 in series [1] of 850 µM.

As a reminder, the inhibition is how much of the control response was suppressed. Take `Cc1[nH]c(/C=C2\C(=O)Nc3ccc(C(=O)N[C@H](C)c4ccccc4)cc32)c(C)c1NC(=O)CBr` (mixture of isomers): the inhibition in series [2] was found to be 21%; in series [5], 97%. For the same compound, the Ki in [3] was 0.11 µM. The IC50 in series [1] is greater than 250 µM. In series [4], this compound had a Kinact greater than 1 min⁻¹. Also, the Ratio IC50 in the series filed under Homo sapiens was 5.

In the case of `C#CCCNC(=O)c1c(C)[nH]c(/C=C2\C(=O)Nc3ccc(C(=O)N[C@H](C)c4ccccc4)cc32)c1C` (mixture of isomers), the IC50 in [1] is greater than 250 µM; in series [6], 130 µM.

In [1], `CCN(CC)CCNC(=O)c1c(C)[nH]c(/C=C2\C(=O)Nc3ccc(C(=O)N[C@H](C)c4ccccc4)cc32)c1C` gave an IC50 greater than 250 µM.

On to `Cc1[nH]c(/C=C2\C(=O)Nc3ccc(C(=O)N[C@H](C)c4ccccc4)cc32)c(C)c1NC(=O)C(O)CCl` (some centres undefined), for which the IC50 in series [1] is greater than 250 µM.

Turning to `C#CCNC(=O)c1c(C)[nH]c(/C=C2\C(=O)Nc3ccc(C(=O)N[C@H](C)c4ccccc4)cc32)c1C`, the inhibition in series [5] turned out to be 94%.

Turning to `C=CCNC(=O)c1c(C)[nH]c(/C=C2\C(=O)Nc3ccc(C(=O)N[C@H](C)c4ccccc4)cc32)c1C`, in series [1], the IC50 was greater than 250 µM.

As to `CCN(CC)CCNC(=O)c1c(C)[nH]c(/C=C2\C(=O)Nc3ccc(F)cc32)c1C` (mixture of isomers) [SUNITINIB], the solubility thermodynamic in series [7] was found to be 350 µg/mL.

For `C=CCCNC(=O)c1c(C)[nH]c(/C=C2\C(=O)Nc3ccc(C(=O)N[C@H](C)c4ccccc4)cc32)c1C` (mixture of isomers), the IC50 in series [8] was found to be 1.94 µM.

Take `Cc1[nH]c(/C=C2\C(=O)Nc3ccc(C(=O)N[C@H](C)c4ccccc4)cc32)c(C)c1NC(=O)CCl` (mixture of isomers): in [9], the t1/2 worked out at 13.3 min. Also, the IC50 in [1] was greater than 250 µM.

Source of the values: ChEMBL document CHEMBL4765490 (J Med Chem, 2021).
